In ChEMBL document CHEMBL1156797, “Synthesis and antiplasmodial activity of new indolone N-oxide derivatives” (J Med Chem, 2010):

System: not listed separately
Assay: Cytotoxicity against human MCF7 cells after 48 hrs by MTT assay
Type: cell-based
Conditions: not given

COc1ccc2c(c1)C(=O)C(c1ccc(Cl)c(Cl)c1)=[N+]2[O-] and COc1ccc2c(c1)C(=O)C(c1ccc(Cl)c(C)c1)=[N+]2[O-] are within 1.5-fold of each other in CC50 at 48 h: 8.1 µM for the first, 10.3 µM for the second.

Compared with CCC1=[N+]([O-])c2cc3c(cc2C1=O)OCO3, COc1ccc2cc(C3=[N+]([O-])c4cc5c(cc4C3=O)OCO5)ccc2c1 is 2.3-fold lower in CC50 at 48 h: 59 µM for the first, 25.6 µM for the second.

First: COc1ccc(C2=[N+]([O-])c3cc(OC)ccc3C2=O)cc1
Second: COc1ccc(C2=[N+]([O-])c3cc([N+](=O)[O-])ccc3C2=O)cc1
The CC50 at 48 h of the first is 2.5-fold lower: 8.8 µM for the first, 21.8 µM for the second.

Compared with O=C1C(c2ccc([N+](=O)[O-])cc2)=[N+]([O-])c2ccccc21, O=C1C(c2ccc(F)cc2)=[N+]([O-])c2ccccc21 is 3.1-fold higher in CC50 at 48 h: 2.8 µM for the first, 8.7 µM for the second.

Compared with O=C1C(c2ccc(Cl)cc2)=[N+]([O-])c2ccccc21, CCc1ccc(C2=[N+]([O-])c3ccccc3C2=O)cc1 is higher in CC50 at 48 h: 17.8 µM for the first, > 39.8 µM for the second.

First: O=C1C(c2ccc(Cl)cc2)=[N+]([O-])c2cc(C(F)(F)F)ccc21
Second: COc1ccc(C2=[N+]([O-])c3cc(C(F)(F)F)ccc3C2=O)cc1
The CC50 at 48 h of the first is 2.5-fold lower: 3.1 µM for the first, 7.9 µM for the second.

Going from COc1ccc2c(c1)C(=O)C(c1ccc(NC(C)=O)cc1)=[N+]2[O-] to COc1ccc2c(c1)C(=O)C(c1ccc(C(C)=O)cc1)=[N+]2[O-], the CC50 at 48 h rises from 7.4 µM to 40.2 µM (5.4-fold).

Going from COc1ccc2c(c1)C(=O)C(c1ccc(N)cc1)=[N+]2[O-] to COc1ccc2c(c1)C(=O)C(c1ccc(Cl)cc1Cl)=[N+]2[O-], the CC50 at 48 h rises from 12.7 µM to > 31 µM.

Going from O=C1C(c2ccsc2)=[N+]([O-])c2cc(Cl)ccc21 to CC(C)CC1=[N+]([O-])c2ccccc2C1=O, the CC50 at 48 h rises from 4.9 µM to 43.1 µM (8.8-fold).

System: not listed separately
Assay: Selectivity index, ratio of CC50 for human MCF7 cells to IC50 for chloroquine-resistant Plasmodium falciparum FcB1
Type: functional
Conditions: not given
Outline: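 XTT 0.5 mg/mL added for 180 min, formazan read at 450 nm, value taken from dose–response curves, two experiments in triplicate. This CC50 is divided by the FcB1 IC50 to give the index.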

In order of falling “Ratio CC50/IC50” value:
1. COc1ccc2c(c1)C(=O)C(c1ccc(Cl)c(C)c1)=[N+]2[O-]  3425
2. COc1ccc2c(c1)C(=O)C(c1ccc(N)cc1)=[N+]2[O-]  528
3. COc1ccc(C2=[N+]([O-])c3cc(OC)ccc3C2=O)cc1  83.3
4. COc1ccc2c(c1)C(=O)C(c1ccc(Cl)c(Cl)c1)=[N+]2[O-]  81
5. O=C1C(c2ccc(F)cc2)=[N+]([O-])c2ccccc21  72.5
6. O=C1C(c2ccc(Cl)cc2)=[N+]([O-])c2ccccc21  66
7. COc1ccc(C2=[N+]([O-])c3cc([N+](=O)[O-])ccc3C2=O)cc1  63.2
8. COc1ccc(C2=[N+]([O-])c3cc(C(F)(F)F)ccc3C2=O)cc1  58.8
9. O=C1C(c2ccsc2)=[N+]([O-])c2cc(Cl)ccc21  38
10. COc1ccc2c(c1)C(=O)C(c1ccc(NC(C)=O)cc1)=[N+]2[O-]  18.5
11. O=C1C(c2ccc(Cl)cc2)=[N+]([O-])c2cc(C(F)(F)F)ccc21  16.5
12. CCC1=[N+]([O-])c2cc3c(cc2C1=O)OCO3  16

With CCc1ccc(C2=[N+]([O-])c3ccccc3C2=O)cc1 the “Ratio CC50/IC50” value was >14.
With COc1ccc2c(c1)C(=O)C(c1ccc(Cl)cc1Cl)=[N+]2[O-] the “Ratio CC50/IC50” value was >136.
In the case of CC(C)CC1=[N+]([O-])c2ccccc2C1=O, the “Ratio CC50/IC50” value is reported as <9.

System: Plasmodium falciparum
Assay: Antimalarial activity against chloroquine-resistant Plasmodium falciparum FcB1 assessed as [3H]hypoxanthine incorporation after 48 hrs by beta-counter
Type: functional, organism-based
Conditions: FcB1/Columbia
Outline: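 Primary assay (Toulouse) on FcB1 cultured in RPMI with 25 mM HEPES and 10% human serum, O RBCs. Serial dilutions in triplicate, 2% parasitaemia, 2% haematocrit, 48 h at 37 °C, 5% CO2. [3H]-hypoxanthine added at 24 h, freeze-thaw harvest, β-counting. IC50 by linear regression on the linear segment of the semilog inhibition curve. Three independent repeats.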

Going from O=C1C(c2ccccc2)=[N+]([O-])c2cc3c(cc21)OCO3 to O=C1C(c2ccc(F)cc2)=[N+]([O-])c2cc3c(cc21)OCO3, the IC50 falls from 12700 nM to 1710 nM (7.4-fold).

Going from COc1ccc2cc(C3=[N+]([O-])c4cc(OCc5ccccc5)ccc4C3=O)ccc2c1 to COc1ccc(C2=[N+]([O-])c3cc(OC)ccc3C2=O)cc1, the IC50 falls from 730 nM to 106 nM (6.9-fold).

First: COc1ccc2c(c1)C(=O)C(c1ccc(Cl)c(Cl)c1)=[N+]2[O-]
Second: COc1ccc2c(c1)C(=O)C(c1ccc(Cl)c(C)c1)=[N+]2[O-]
The IC50 of the first is 33-fold higher: 100 nM for the first, 3 nM for the second. The second is the more potent here.

Going from CCC1=[N+]([O-])c2cc3c(cc2C1=O)OCO3 to CC(C)CC1=[N+]([O-])c2ccccc2C1=O, the IC50 rises from 3560 nM to > 4500 nM. The first is the more potent here.

Compared with O=C1C(c2ccc([N+](=O)[O-])cc2)=[N+]([O-])c2ccccc21, O=C1C(c2ccc(F)cc2)=[N+]([O-])c2ccccc21 is 2.1-fold higher in IC50: 56 nM for the first, 120 nM for the second.

First: COc1cc2c(cc1OC)[N+]([O-])=C(c1ccc(C)cc1)C2=O
Second: COc1cc2c(cc1OC)[N+]([O-])=C(c1ccccc1)C2=O
The IC50 of the first is 7.1-fold lower: 265 nM for the first, 1890 nM for the second. The first is the more potent here.

Going from O=C1C(c2ccc(Cl)cc2)=[N+]([O-])c2ccccc21 to CCc1ccc(C2=[N+]([O-])c3ccccc3C2=O)cc1, the IC50 rises from 272 nM to 2750 nM (10-fold). The first is the more potent here.

O=C1C(c2ccc(Cl)cc2)=[N+]([O-])c2cc(C(F)(F)F)ccc21 and COc1ccc(C2=[N+]([O-])c3cc(C(F)(F)F)ccc3C2=O)cc1 are within 1.5-fold of each other in IC50: 186 nM for the first, 135 nM for the second.

Compared with COc1ccc2c(c1)C(=O)C(c1ccc(NC(C)=O)cc1)=[N+]2[O-], COc1ccc2c(c1)C(=O)C(c1ccc(C(C)=O)cc1)=[N+]2[O-] is 1.6-fold lower in IC50: 400 nM for the first, 256 nM for the second.

Compared with COc1ccc2c(c1)C(=O)C(c1ccc(N)cc1)=[N+]2[O-], COc1ccc(C2=[N+]([O-])c3cc([N+](=O)[O-])ccc3C2=O)cc1 is 14-fold higher in IC50: 24 nM for the first, 345 nM for the second.

Going from COc1ccc2c(c1)C(=O)C(c1ccc(Cl)cc1Cl)=[N+]2[O-] to COc1ccc2c(c1)C(=O)C(c1ccccc1Cl)=[N+]2[O-], the IC50 rises from 227 nM to 1130 nM (5-fold). The first is the more potent here.

In the case of O=C1C(c2ccsc2)=[N+]([O-])c2cc(Cl)ccc21, the IC50 is reported as 130 nM.
